# Measured values published in PubChem BioAssay.
# Activity calls are given as the source filed them.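 How the source made its calls, unless noted: active means NADPH fluorescence slope more negative than the mean of all samples by about 3 SD, 99.7% confidence; inactive means the rest.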
# Assays:
# [1] = inhibitors of TNFa-induced NFkB p65 translocation, primary screen, imaging, HUVEC, MLSMR starter and 10KST1 sets (AID 438;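 active means inhibition above 20% together with a positive visual image hit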;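 further: compound added about 3h40 before a 20 min TNFalpha stimulation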;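 on inhibition: signal is the nuclear over cytoplasmic p65 intensity ratio per well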); conditions: HUVEC TNFa-induced p65 nuclear translocation; cell count: measured here: nuclei count (cytotoxicity indicator), at 2.08 µM; inhibition: at 2 µM, stronger effect = higher value, 0% TNFa-plus-vehicle, 100% no-TNFa wells
# [2] = reduction of polyQ htt aggregates in cells – imaging, exon1htt(103Q)mCFP cells, high-content imaging, primary screen (AID 483;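 active means visual image review flags a hit and inhibition of aggregation exceeds 20%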;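 further: compound exposure lasted 3 days before fixation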;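 on nuclei count: percent of the per-plate median nuclei count of sample wells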); conditions: exon1htt(103Q)mCFP cell line, aggregate imaging, at 2 µM; inhibition of aggregation: stronger effect = higher value; nuclei count: measured here: cell count, toxicity
# [3] = endothelial E-selectin expression blockers – imaging, HUVEC, immunofluorescence, MLSMR starter and 10KST1 sets, primary screen (AID 487;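 active means visually confirmed hit in the image check and inhibition above 20%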;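 on inhibition: signal is fraction of cell area covered by stained E-selectin grains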;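 on nuclei count: 100% = median nuclei count of all wells on the same plate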); conditions: HUVEC TNFalpha-induced E-selectin immunofluorescence imaging, at 2 µM; inhibition: stronger effect = higher value; nuclei count: measured here: cell number, toxicity
# [4] = biological target: Voltage-gated potassium channel subunit beta-2 (Rattus norvegicus) (UniProt P62483); test: inhibitors of rat Kvbeta2 reductase activity – biochemical, NADPH fluorescence, primary screen (AID 622;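 active means fluorescence slope higher than the sample average by over 3 SD, cut at about -0.22 in these data, passing the limit was not always enough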;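 further: slope of raw intensity against log time taken from 70 to 1610 s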); conditions: recombinant KvBeta, 4-cyanobenzaldehyde reduction, at 10 µM, stronger effect = higher value
# [5] = biological target: Voltage-gated potassium channel subunit beta-2 (Rattus norvegicus) (UniProt P62483); test: enhancers of rat Kvbeta2 NADPH turnover – biochemical, NADPH fluorescence, primary screen (AID 623); conditions: Recombinant KvBeta, NADPH fluorescence decrease slope, 10 min; at 10 µM; stronger effect = lower value;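 further: fluorescence intensity change per second fitted from 20 to 320 s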
# [6] = biological target: Muscarinic acetylcholine receptor M4 (Homo sapiens) (UniProt P08173); test: M4-linked GIRK flux change, two-sided – cell-based, HEK293 M4/GIRK, thallium flux, BTC-AM, M4 allosteric agonist project, primary screen (AID 625;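 active means fluorescence slope after compound addition differing from the mean of all tested samples at 99.7% confidence, mostly higher but some lower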;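 further: thallium influx through GIRK channels coupled to M4 in HEK293 cells with BTC-AM dye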); conditions: at 10 µM, actives lie on both sides
# Method in brief: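 Assay system: HEK293 cells with M4 receptor and GIRK channels / Controls: carbachol and DMSO controls / Schedule: 1 h dye loading, 2 min kinetic read / Technique: kinetic fluorescence with BTC-AM dye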
# [7] = blockers of RIG-like receptor reporter activation – cell-based, Sendai virus stimulus, luciferase, 10K MLSCN set, TLR/RLR signaling modifier project, primary screen (AID 602276;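 active means inhibition at or above 50% at 10 µM; inactive means inhibition below 50%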;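 further: firefly luciferase from ISG56 promoter only with Renilla not read in this screen; 0% = Sendai virus plus DMSO and 100% = medium plus DMSO without virus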); conditions: HEK293 RL24 IRF3 luciferase reporter, at 10 µM, stronger effect = higher value
# [8] = TLR3 IRF3 reporter activation blockers – cell-based, poly I:C stimulus, luciferase, 10K MLSCN set, primary screen (AID 602277;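 active means inhibition of the reporter signal at or above 50%; inactive means inhibition below 50%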); conditions: HEK293-TLR3 RL24 IRF3 luciferase reporter, at 10 µM, stronger effect = higher value
# Chain of Muscarinic acetylcholine receptor M4 (Homo sapiens) (P08173 whole entry, looked up): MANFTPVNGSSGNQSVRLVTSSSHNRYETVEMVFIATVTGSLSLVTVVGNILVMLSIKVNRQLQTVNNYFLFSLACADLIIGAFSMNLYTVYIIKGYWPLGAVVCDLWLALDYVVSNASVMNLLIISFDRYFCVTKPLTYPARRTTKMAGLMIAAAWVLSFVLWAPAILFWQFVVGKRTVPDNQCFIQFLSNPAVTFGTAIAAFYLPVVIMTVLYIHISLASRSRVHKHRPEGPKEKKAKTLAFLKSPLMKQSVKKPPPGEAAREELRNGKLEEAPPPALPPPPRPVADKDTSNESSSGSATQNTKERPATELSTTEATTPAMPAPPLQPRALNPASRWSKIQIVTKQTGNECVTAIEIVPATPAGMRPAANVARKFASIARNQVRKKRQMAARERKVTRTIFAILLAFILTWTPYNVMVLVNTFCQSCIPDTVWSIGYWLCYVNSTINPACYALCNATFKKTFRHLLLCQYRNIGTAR
# Chain of Voltage-gated potassium channel subunit beta-2 (Rattus norvegicus) (P62483 whole entry, looked up): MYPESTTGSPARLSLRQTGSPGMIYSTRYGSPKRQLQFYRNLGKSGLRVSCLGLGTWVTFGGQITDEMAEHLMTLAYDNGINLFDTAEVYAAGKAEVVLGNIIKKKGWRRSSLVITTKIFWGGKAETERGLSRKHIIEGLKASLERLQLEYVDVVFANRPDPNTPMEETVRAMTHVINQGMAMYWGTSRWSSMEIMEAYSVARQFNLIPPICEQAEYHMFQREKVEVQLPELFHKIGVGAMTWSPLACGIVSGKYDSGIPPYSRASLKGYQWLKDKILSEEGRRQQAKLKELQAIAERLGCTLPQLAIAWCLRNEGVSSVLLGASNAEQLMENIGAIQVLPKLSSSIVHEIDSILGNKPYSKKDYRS
SMILES,cell count [1],inhibition [1],inhibition of aggregation [2],nuclei count [2],inhibition [3],nuclei count [3],fluorescence slope [4],NADPH fluorescence slope [5],fluorescence slope [6],inhibition [7],inhibition [8]
Cn1c(=O)c(C(=S)NC(=O)C2CC2)c(N)n(Cc2ccccc2)c1=O,381,-8% (inactive),14.6% (inactive),111%,-77.3% (inactive),141%,-0.48 (inactive),-3.3e-05 (inactive),0.00619 (inactive),10.8% (inactive),14.5% (inactive)
CC(C)CCn1c(SCC#N)nc2c(sc3ccccc32)c1=O,718,-3.6% (inactive),0.6% (inactive),117%,-60.1% (inactive),119%,-0.485 (inactive),-2.4e-05 (inactive),0.00662 (inactive),6.8% (inactive),14.8% (inactive)
CCOC(=O)COc1ccc(S(=O)(=O)Nc2ccc3c(c2)OCO3)cc1,408,9.5% (inactive),3.4% (inactive),98.2%,-137% (inactive),115%,-0.588 (inactive),-0.000101 (inactive),0.00399 (inactive),12.4% (inactive),19.9% (inactive)
Cn1c(=O)c2c(nc(NCCc3ccccc3)n2CC(=O)NCCc2ccccc2)n(C)c1=O,339,2.5% (inactive),6.2% (inactive),94.2%,-86.4% (inactive),105%,-0.575 (inactive),2.8e-06 (inactive),0.00514 (inactive),30.2% (inactive),31.9% (inactive)
CC(C)(C)C(=O)Oc1cc(N)n(S(=O)(=O)c2ccccc2)n1,228,-0.3% (inactive),-1.1% (inactive),109%,-24.6% (inactive),129%,-0.52 (inactive),-5.6e-05 (inactive),0.00539 (inactive),-12% (inactive),-7.53% (inactive)
CCCCC(=NCCO)C1=C(O)C(C(=O)OC)C(C)(C)CC1=O (stereo not drawn),473,1.8% (inactive),0.5% (inactive),102%,-64.1% (inactive),167%,-0.407 (inactive),5e-05 (inactive),0.00804 (inactive),16.3% (inactive),18.4% (inactive)
O=C(O)CCCC(=O)Nc1ccc(Br)cc1C(=O)O,398,3.8% (inactive),-5.6% (inactive),108%,12.5% (inactive),103%,-0.57 (inactive),2.4e-05 (inactive),0.00576 (inactive),16.9% (inactive),20.6% (inactive)
O=C(O)CSc1ccc2ccccc2n1,418,3.6% (inactive),1.4% (inactive),106%,15.7% (inactive),102%,-0.525 (inactive),-3.7e-05 (inactive),0.00444 (inactive),19% (inactive),23.8% (inactive)
Cc1nc2cccc(C(=O)NC3CCCCC3)c2o1,369,6.8% (inactive),-19.6% (inactive),53.7%,-67.3% (inactive),102%,-0.416 (inactive),-1.2e-05 (inactive),0.00546 (inactive),10.4% (inactive),13.1% (inactive)
CN(C)c1ccc(CNC2CC(C)(C)NC(C)(C)C2)cc1,334,2.4% (inactive),-12.5% (inactive),106%,20.8% (inactive),91.1%,-0.584 (inactive),-4.8e-05 (inactive),0.00412 (inactive),-0.582% (inactive),16.7% (inactive)
Cc1noc(C)c1S(=O)(=O)Nc1c(C)n(C)n(-c2ccccc2)c1=O,410,2.5% (inactive),33.5% (inactive),84.8%,-5.4% (inactive),96%,-0.472 (inactive),1.2e-05 (inactive),0.00591 (inactive),13.8% (inactive),22.3% (inactive)
CCNCCNC(=O)c1c(O)c2ccccc2n(CC)c1=O,289,-1.4% (inactive),-5.8% (inactive),60.8%,29.6% (inactive),99.7%,-0.539 (inactive),-4.3e-05 (inactive),0.0077 (inactive),10% (inactive),13.5% (inactive)
c1csc(-c2nc3nc4ccccc4nc3n2Cc2ccc3c(c2)OCO3)c1,837,1.7% (inactive),-18.6% (inactive),114%,-9.5% (inactive),108%,-0.405 (inactive),-4.1e-05 (inactive),0.00582 (inactive),-28.9% (inactive),-79.4% (inactive)
O=C1c2ccccc2NC(c2ccco2)N1O (stereo not drawn),426,3% (inactive),-3.7% (inactive),110%,-169% (inactive),132%,-0.579 (inactive),-2.1e-05 (inactive),0.006 (inactive),8.36% (inactive),10.8% (inactive)
CCOc1ccc(N(CC(=O)NCC2CCCO2)S(=O)(=O)c2ccc(OC)c(OC)c2)cc1 (stereo not drawn),326,3.5% (inactive),-10.6% (inactive),107%,-47% (inactive),112%,-0.572 (inactive),-3.5e-05 (inactive),0.00351 (inactive),10.6% (inactive),18.4% (inactive)
O=C(O)C1C2CCC(O2)C1C(=O)Nc1cccc(F)c1 (stereo not drawn),596,-2% (inactive),-0.8% (inactive),109%,-56.8% (inactive),104%,-0.435 (inactive),-3.5e-06 (inactive),0.00527 (inactive),20.3% (inactive),19.5% (inactive)
CCOC(=O)C1CCN(C(=O)c2ccc(OC)cc2OC)CC1,676,-5.3% (inactive),0.1% (inactive),97.6%,43.5% (inactive),86.8%,-0.566 (inactive),5.6e-06 (inactive),0.00429 (inactive),20% (inactive),20.5% (inactive)
Cc1cc(NC(=O)Cn2cnc3c2c(=O)n(C)c(=O)n3C)n(-c2ccccc2)n1,580,-38.9% (inactive),1.1% (inactive),99.2%,22.7% (inactive),68.4%,-0.33 (inactive),-8.3e-05 (inactive),0.00675 (inactive),13.4% (inactive),17% (inactive)
Cn1nnnc1SCC(=O)NCc1ccco1,467,4.6% (inactive),-7.3% (inactive),133%,-60.2% (inactive),172%,-0.443 (inactive),0.000107 (inactive),0.00818 (inactive),-10.5% (inactive),-15.1% (inactive)
COc1ccc(S(=O)(=O)NC(CC(=O)NCc2ccco2)c2ccco2)cc1 (stereo not drawn),621,8.2% (inactive),0.5% (inactive),114%,-67.3% (inactive),97.1%,-0.566 (inactive),-3e-05 (inactive),0.00653 (inactive),19.3% (inactive),20.6% (inactive)
Cc1ccc(C(=O)Nc2nc3c(s2)CCCC3)o1,341,-4% (inactive),-8.3% (inactive),101%,-96.9% (inactive),120%,-0.561 (inactive),-4.4e-05 (inactive),0.00262 (inactive),-30.4% (inactive),-89.5% (inactive)
CCCn1c(N2CCN(CC(=O)Nc3ccc4c(c3)OCCO4)CC2)nc2ccccc21,411,-11% (inactive),1.8% (inactive),103%,-98.9% (inactive),74.4%,-0.526 (inactive),-0.000207 (inactive),0.00376 (inactive),4.25% (inactive),20.1% (inactive)
CCOC(=O)Cc1nn2c(=O)cc(C)nc2s1,728,-22.9% (inactive),6.2% (inactive),118%,2.2% (inactive),94.9%,-0.474 (inactive),0.000188 (inactive),0.00652 (inactive),2.1% (inactive),11.1% (inactive)
COc1cc(NS(=O)(=O)c2ccc(Br)s2)cc(OC)c1,596,10.2% (inactive),-27.3% (inactive),99.5%,-77.9% (inactive),94.3%,-0.402 (inactive),6.7e-05 (inactive),0.00547 (inactive),9.26% (inactive),10% (inactive)
O=C(NCCCN1CCCC1=O)c1cncc(Br)c1,394,-5.8% (inactive),14.1% (inactive),91.8%,54.5% (active),72.7%,-0.418 (inactive),-9.4e-05 (inactive),0.00605 (inactive),13.1% (inactive),24.3% (inactive)
Cc1cc(S(=O)(=O)n2cnc3ccccc32)c(C)cc1Cl,449,-11.9% (inactive),25.3% (inactive),78%,8% (inactive),113%,-0.473 (inactive),1.7e-06 (inactive),0.00564 (inactive),1.42% (inactive),14.8% (inactive)
CCCCOc1ccc(-c2nnn(CC(=O)Nc3ncc(CC(=O)OCC)s3)n2)cc1,613,36.4% (active),18.6% (inactive),108%,-79% (inactive),79.4%,-0.4 (inactive),6.8e-06 (inactive),0.00855 (inactive),13.5% (inactive),23.8% (inactive)
O=C(CCCCCn1c(SCc2ccncc2)nc2ccccc2c1=O)NCc1ccco1,458,-10.3% (inactive),-29.8% (inactive),109%,-25.1% (inactive),94.5%,-0.498 (inactive),-1.1e-05 (inactive),0.00498 (inactive),8.7% (inactive),15.5% (inactive)
